From ChEMBL document CHEMBL3603824, “Evaluation of spiropiperidine hydantoins as a novel class of antimalarial agents” (Bioorg Med Chem, 2015)
Active and inactive are the calls of the source. No cut-off for these calls is given here.

How the values were obtained:
[1] = tested on: Plasmodium falciparum; test: Antimalarial activity against chloroquine-sensitive Plasmodium falciparum 3D7 infected in human erythrocytes assessed as inhibition of parasite growth after 72 hrs by SYBR Green I method; assay type: functional, organism-based; details: 3D7, 72 h
Procedure, shortened: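 P. falciparum 3D7 grown in human erythrocytes (2% hematocrit) in RPMI1640 with Hepes, hypoxanthine, glucose, bicarbonate and Albumax I under 5% CO2/5% O2/90% N2. 10 mM DMSO stocks, 3-fold serial dilutions. Quadruplicate wells at 0.5% parasitemia, 0.1% DMSO final, 72 h at 37 °C. SYBR Green I lysis buffer added, 1 h dark, fluorescence 497/520. IC50 by four-parameter logistic fit.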

[2] = tested on: HepG2; test: Cytotoxicity against human HepG2 cells assessed as inhibition of cell viability after 72 hrs by PrestoBlue Cell Viability Reagent based assay; details: HepG2, 72 h
Procedure, shortened: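 HepG2 kept in DMEM with 10% FBS and L-glutamine on poly-D-lysine at 37 °C, 5% CO2. Seeded 10,000 cells/well, allowed to adhere at least 4 h, then exposed to compound for 72 h. PrestoBlue added for 30 min at 37 °C, fluorescence Ex 560/Em 590 nm. IC50 by nonlinear regression.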

[3] = tested on: Rattus norvegicus; test: Oral bioavailability in Sprague-Dawley rat at 5 mg/kg by LC-MS analysis; assay type: ADME, organism-based; details: in vivo
[4] = tested on: Liver; test: Half-life in mouse liver microsomes at 1 uM by LC-MS/MS analysis; assay type: ADME
Procedure, shortened: (§1)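 Compound at 1 μM with liver microsomes (mouse, rat or human), 1.2 mM NADPH, 3.3 mM MgCl2, 100 mM potassium phosphate pH 7.4, at 37 °C. Aliquots taken at 0, 5, 10, 20 and 30 min and quenched in ice-cold acetonitrile with internal standard. Centrifuged supernatant run by LC-MS/MS. Half-life from analyte/internal standard peak-area ratios.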

[5] = biological target: Beta-secretase 1 (Homo sapiens) (UniProt P56817); test: Inhibition of human recombinant BACE1 using Mca-SEVNLDAEFRK(Dnp)RR-NH2 as substrate up to 10 uM by FRET assay
Beta-secretase 1 (Homo sapiens), sequence (P56817 whole entry): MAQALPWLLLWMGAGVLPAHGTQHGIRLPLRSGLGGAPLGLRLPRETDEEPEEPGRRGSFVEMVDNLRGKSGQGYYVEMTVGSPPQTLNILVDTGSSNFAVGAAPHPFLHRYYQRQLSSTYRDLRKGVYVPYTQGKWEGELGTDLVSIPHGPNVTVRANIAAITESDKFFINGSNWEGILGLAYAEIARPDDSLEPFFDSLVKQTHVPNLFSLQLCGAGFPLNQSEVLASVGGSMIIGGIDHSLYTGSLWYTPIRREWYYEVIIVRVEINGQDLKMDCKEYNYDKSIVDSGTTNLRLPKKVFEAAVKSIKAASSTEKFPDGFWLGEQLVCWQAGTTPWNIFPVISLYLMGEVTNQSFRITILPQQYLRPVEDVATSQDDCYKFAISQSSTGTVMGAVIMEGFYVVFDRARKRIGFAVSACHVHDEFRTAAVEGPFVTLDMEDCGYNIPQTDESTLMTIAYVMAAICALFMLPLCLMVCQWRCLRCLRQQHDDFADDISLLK
Procedure, shortened: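 Recombinant human BACE1 at 20 ng/µl, activated 15 min at RT in 100 mM sodium acetate pH 4.0. FRET substrate added at 20 uM final. Run 60 min at RT, time-resolved fluorescence Ex/Em 360/460 nm. IC50 by nonlinear regression.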

[6] = tested on: Plasmodium; test: Inhibition of Plasmodium plamepsin 4 using EDANS-CO-CH2-CH2-CO-ALERMFLSFP-Dap(DABCYL)OH as substrate up to 10 uM after 60 mins by fluorescence assay
Procedure, shortened: (§2)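 Recombinant PM-2 or PM-4, purified and activated at 0.3 mg/ml in pH 4.5 citrate, 0.1% Tween-20, 50 mM DTT for 40 min at RT. Then diluted in 50 mM sodium acetate pH 4.7, 0.01% Tween-20. Serially diluted compounds added, followed by peptide substrate at 20 μM final. Run 60 min at RT, fluorescence Ex/Em 360/535 nm. IC50 derived from the curve.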

[7] = tested on: Rattus norvegicus; test: Volume of distribution in Sprague-Dawley rat at 1 mg/kg, iv and 5 mg/kg, po by LC-MS analysis; assay type: ADME, organism-based; details: in vivo
[8] = biological target: T1, Cathepsin E (Homo sapiens) (UniProt P14091); test: Inhibition of human recombinant cathepsin E using Mca-PLGL-Dpa-AR-NH2 as substrate up to 10 uM by FRET assay
T1 sequence (whole entry): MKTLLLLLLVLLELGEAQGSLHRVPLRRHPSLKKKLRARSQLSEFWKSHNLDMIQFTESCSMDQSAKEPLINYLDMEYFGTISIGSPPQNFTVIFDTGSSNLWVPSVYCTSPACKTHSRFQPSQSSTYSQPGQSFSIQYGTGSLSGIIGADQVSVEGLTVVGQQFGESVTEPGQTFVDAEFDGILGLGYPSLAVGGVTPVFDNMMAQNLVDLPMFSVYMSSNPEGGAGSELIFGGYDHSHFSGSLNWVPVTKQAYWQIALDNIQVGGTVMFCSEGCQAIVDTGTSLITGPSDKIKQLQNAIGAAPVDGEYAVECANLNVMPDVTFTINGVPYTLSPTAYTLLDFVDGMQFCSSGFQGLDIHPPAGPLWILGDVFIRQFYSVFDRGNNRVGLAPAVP
Procedure, shortened: (§3)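 Recombinant human cathepsin D at 20 ng/µl and cathepsin E at 1 ng/µl, each activated 30 min at RT in 0.1 M NaOAc, 0.2 M NaCl, pH 3.5. FRET substrate added at 20 uM final. Run 60 min at RT, time-resolved fluorescence Ex/Em 360/460 nm. IC50 by nonlinear regression.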

[9] = Selectivity index, ratio of IC50 for human HepG2 cells to IC50 for chloroquine-sensitive Plasmodium falciparum 3D7 infected in human erythrocytes; assay type: toxicity, cell-based; details: read-out: Ratio IC50
[10] = tested on: Plasmodium falciparum; test: Antimalarial activity against multidrug-resistant Plasmodium falciparum Dd2 infected in human erythrocytes assessed as inhibition of parasite growth after 72 hrs by SYBR Green I method; assay type: functional, organism-based; details: Dd2, 72 h
Procedure, shortened: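 SYBR Green I growth assay in human erythrocytes. DMSO stocks (10 mM), 3-fold serial dilutions, then diluted 500-fold into medium and added in quadruplicate. Final conditions: 2% hematocrit, 0.5% parasitemia, 0.1% DMSO. Incubated 72 h at 37 °C. Lysis buffer with SYBR Green I added, 1 h at room temperature in the dark. Fluorescence read at 497/520 nm. IC50 from four-parameter logistic nonlinear regression.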

[11] = Half-life in Sprague-Dawley rat at 1 mg/kg, iv and 5 mg/kg, po by LC-MS analysis; assay type: ADME, organism-based; details: in vivo
[12] = tested on: Liver microsome; test: Half-life in human liver microsomes at 1 uM by LC-MS/MS analysis; assay type: ADME; procedure, shortened: as §1
[13] = biological target: Cathepsin D (Homo sapiens) (UniProt P07339); test: Inhibition of human recombinant cathepsin D using Mca-PLGL-Dpa-AR-NH2 as substrate up to 10 uM by FRET assay; procedure, shortened: as §3
Cathepsin D (Homo sapiens), sequence (P07339 65-162 limits assumed): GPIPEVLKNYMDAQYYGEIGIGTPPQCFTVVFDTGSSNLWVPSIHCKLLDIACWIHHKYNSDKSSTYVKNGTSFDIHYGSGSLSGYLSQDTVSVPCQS
Cathepsin D (Homo sapiens), sequence (P07339 169-412 limits assumed): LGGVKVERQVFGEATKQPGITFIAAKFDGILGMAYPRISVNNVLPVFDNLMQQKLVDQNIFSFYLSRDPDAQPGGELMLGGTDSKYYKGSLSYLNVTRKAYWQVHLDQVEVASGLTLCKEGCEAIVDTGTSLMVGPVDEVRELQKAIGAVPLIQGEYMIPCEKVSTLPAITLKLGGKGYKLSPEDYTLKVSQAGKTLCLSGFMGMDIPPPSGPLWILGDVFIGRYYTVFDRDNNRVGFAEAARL

[14] = tested on: Plasmodium; test: Inhibition of Plasmodium plamepsin 2 using EDANS-CO-CH2-CH2-CO-ALERMFLSFP-Dap(DABCYL)OH as substrate up to 10 uM after 60 mins by fluorescence assay; procedure, shortened: as §2
[15] = tested on: Liver microsome; test: Half-life in rat liver microsomes at 1 uM by LC-MS/MS analysis; assay type: ADME; procedure, shortened: as §1

SMILES: CCN1C(=O)N(CCC(C)C)C2(CCN(Cc3cc(Cl)cc(Cl)c3O)CC2)C1=O
- IC50 [1]: 0.46 µM

SMILES: CCN1C(=O)N(CCC(C)C)C2(CCN(Cc3cccnc3N)CC2)C1=O
- IC50 [1]: > 10 µM

SMILES: CCN1C(=O)N(Cc2ccc(OC)cc2)C2(CCN(Cc3cc(Cl)ccc3O)CC2)C1=O
- IC50 [1]: 0.56 µM

SMILES: CCN1C(=O)N(CCc2ccccc2)C2(CCN(Cc3cc(Cl)ccc3O)CC2)C1=O
- IC50 [1]: 0.29 µM

SMILES: CCN1C(=O)N(CCC(C)C)C2(CCN(Cc3ccccc3O)CC2)C1=O
- IC50 [1]: 1.1 µM

SMILES: CCN1C(=O)N(CCC(C)C)C2(CCN(Cc3ccc(Cl)cc3O)CC2)C1=O
- IC50 [2]: > 50 µM
- IC50 [1]: 2.1 µM

SMILES: CCN1C(=O)N(CCC(C)C)C2(CCN(Cc3ccc(O)c(Cl)c3)CC2)C1=O
- IC50 [1]: 2.6 µM

SMILES: CCN1C(=O)N(CCC(C)C)C2(CCN(Cc3cccc(OC)c3)CC2)C1=O
- IC50 [1]: 16 µM

SMILES: CCN1C(=O)N(CCC(C)C)C2(CCN(Cc3cccc4cc[nH]c34)CC2)C1=O
- IC50 [1]: 3.4 µM

SMILES: CCN1C(=O)N(CCC(C)C)C2(CCN(Cc3cc(O)cc(Cl)c3)CC2)C1=O
- IC50 [1]: 0.76 µM

SMILES: CCN1C(=O)N(CCC(C)C)C2(CCN(Cc3cccc(OC)c3O)CC2)C1=O
- IC50 [1]: 6 µM

SMILES: CCN1C(=O)N(CCC(C)C)C2(CCN(C(=O)c3cc(Cl)ccc3O)CC2)C1=O
- IC50 [1]: > 10 µM

SMILES: CCN1C(=O)N(Cc2ccccc2)C2(CCN(Cc3cc(Cl)ccc3O)CC2)C1=O
- IC50 [1]: 0.56 µM

SMILES: CCN1C(=O)N(Cc2ccc(C(F)(F)F)cc2)C2(CCN(Cc3cc(Cl)ccc3O)CC2)C1=O
- IC50 [1]: 0.23 µM

SMILES: CCN1C(=O)N(CCC(C)C)C2(CCN(Cc3c(O)ccc(Cl)c3Cl)CC2)C1=O
- IC50 [1]: 0.28 µM

SMILES: CCN1C(=O)NC2(CCN(Cc3cc(Cl)ccc3O)CC2)C1=O
- IC50 [1]: > 10 µM

SMILES: CCN1C(=O)N(C2CCCC2)C2(CCN(Cc3cc(Cl)ccc3O)CC2)C1=O
- IC50 [1]: 0.43 µM

SMILES: CC(C)CCN1C(=O)N(Cc2cccnc2)C(=O)C12CCN(Cc1cc(Cl)ccc1O)CC2
- IC50 [1]: 0.84 µM

SMILES: CCN1C(=O)N(CCC(C)C)C2(CCN(Cc3cc(C)ccc3O)CC2)C1=O
- IC50 [1]: 0.88 µM

SMILES: CCN1C(=O)N(c2ccccc2)C2(CCN(Cc3cc(Cl)ccc3O)CC2)C1=O
- IC50 [1]: 3.6 µM

SMILES: CCN1C(=O)N(CCC(C)C)C2(CCN(Cc3cc(Cl)cnc3N)CC2)C1=O
- IC50 [1]: > 10 µM

SMILES: CCN1C(=O)N(CCC(C)C)C2(CCN(Cc3cc(OC)ccc3O)CC2)C1=O
- IC50 [1]: 0.56 µM

SMILES: CCN1C(=O)N(Cc2ccc(C#N)cc2)C2(CCN(Cc3cc(Cl)ccc3O)CC2)C1=O
- IC50 [1]: 1.5 µM

SMILES: CCN1C(=O)N(CCC(C)C)C2(CCN(Cc3cc(-c4ccccc4)ccc3O)CC2)C1=O
- IC50 [2]: > 50 µM
- IC50 [1]: 0.29 µM

SMILES: CCN1C(=O)N(CCC(C)C)C2(CCN(Cc3cc(F)ccc3O)CC2)C1=O
- IC50 [1]: 1.4 µM

SMILES: CCN1C(=O)N(CC)C2(CCN(Cc3cc(Cl)ccc3O)CC2)C1=O
- IC50 [1]: 6.7 µM

SMILES: CCN1C(=O)N(CCC(C)C)C2(CCNCC2)C1=O
- IC50 [1]: > 10 µM

SMILES: CCN1C(=O)N(CCC(C)C)C2(CCN(Cc3cccc(Cl)c3O)CC2)C1=O
- IC50 [1]: 1.1 µM

SMILES: CC(C)CCN1C(=O)NC(=O)C12CCN(Cc1cc(Cl)ccc1O)CC2
- IC50 [1]: > 10 µM

SMILES: CCN1C(=O)N(CCC(C)C)C2(CCN(Cc3cc(Br)ccc3O)CC2)C1=O
- IC50 [1]: 0.21 µM

SMILES: CCN1C(=O)N(CCC(C)C)C2(CCN(Cc3cc(Cl)ccc3O)CC2)C1=O
- F [3]: 10%
- t1/2 [4]: 4 min
- inhibition [5]: inactive
- IC50 [2]: 37 µM
- inhibition [6]: inactive
- IC50 [1]: 0.22 µM
- Vd [7]: 3.7 L/kg
- inhibition [8]: inactive
- selectivity ratio [9]: > 100
- IC50 [10]: 0.22 µM
- half-life [11]: 16.8 min
- t1/2 [12]: 9 min
- inhibition [13]: inactive
- inhibition [14]: inactive
- t1/2 [15]: 3 min

SMILES: CC(C)CCN1C(=O)N(CCCc2ccncc2)C(=O)C12CCN(Cc1cc(Cl)ccc1O)CC2
- IC50 [1]: 0.61 µM

SMILES: CCN1C(=O)N(CCC(C)C)C2(CCN(Cc3ccccn3)CC2)C1=O
- IC50 [1]: > 10 µM

SMILES: CCN1C(=O)N(CCC(C)C)C2(CCN(Cc3cc(Cl)c(Cl)cc3O)CC2)C1=O
- inhibition [5]: inactive
- IC50 [2]: > 50 µM
- inhibition [6]: inactive
- IC50 [1]: 0.09 µM
- inhibition [8]: inactive
- selectivity ratio [9]: > 500
- inhibition [13]: inactive
- inhibition [14]: inactive

SMILES: CCN1C(=O)N(CCC(C)C)C2(CCN(Cc3cccc(Cl)c3)CC2)C1=O
- IC50 [1]: 14 µM

SMILES: CCN1C(=O)N(CCC(C)C)C2(CCN(C(=O)c3ccccn3)CC2)C1=O
- IC50 [1]: > 10 µM

SMILES: CCN1C(=O)N(CCC(C)C)C2(CCN(Cc3ccc(OC)cc3O)CC2)C1=O
- IC50 [1]: 0.94 µM

SMILES: CCN1C(=O)N(CCC(C)C)C2(CCN(CCCO)CC2)C1=O
- IC50 [1]: > 10 µM

SMILES: CCN1C(=O)N(CCC(C)C)C2(CCN(Cc3ccc(OC)cc3OC)CC2)C1=O
- IC50 [1]: 7.6 µM

SMILES: CC(C)CCN1C(=O)N(C(C)C)C(=O)C12CCN(Cc1cc(Cl)ccc1O)CC2
- IC50 [1]: 0.11 µM

SMILES: CCN1C(=O)N(CCC(C)C)C2(CCN(Cc3cccc4cccnc34)CC2)C1=O
- IC50 [1]: > 10 µM

SMILES: CCN1C(=O)N(CCC(C)C)C2(CCN(Cc3c(O)cccc3Cl)CC2)C1=O
- IC50 [1]: 0.41 µM
